Data from ChEMBL document CHEMBL2429772, “Selective arylsulfonamide inhibitors of ADAM-17: hit optimization and activity in ovarian cancer cell models” (J Med Chem, 2013).

Columns and labels:
[1] = target: Matrix metalloproteinase-9 (Homo sapiens, UniProt P14780); experiment: Inhibition of recombinant human MMP-9 using Mca-Lys-Pro-Leu-Gly-Leu-Dap(Dnp)-Ala-Arg-NH2 as substrate incubated for 4 hrs measured every 15 secs for 20 mins by fluorimetric assay
In short: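 Pro-MMP-9 was activated with 1 mM APMA for 1 h at 37 °C and used at 1.3 nM final. Inhibitor was incubated with enzyme for 4 h at 25 °C in Tris 50 mM pH 7.5, NaCl 150 mM, CaCl2 10 mM, 0.05% Brij-35, 1% DMSO. Substrate was at 2 µM final, ex 325/em 400 nm, in duplicate. IC50 was obtained from vi/vo = 1/(1+[I]/IC50).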

[2] = target: Disintegrin and metalloproteinase domain-containing protein 17 (Homo sapiens, UniProt P78536); experiment: Inhibition of recombinant human ADAM-17 using Mca-Lys-Pro-Leu-Gly-Leu-Dap(Dnp)-Ala-Arg-NH2 as substrate incubated for 30 mins measured every 15 secs for 20 mins by fluorimetric assay
In short: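 Enzyme at 5 nM final was preincubated with inhibitor for 30 min at 37 °C in Tris 25 mM pH 9, ZnCl2 25 µM, 0.005% Brij-35. Substrate was at 2 µM final. Fluorescence increase (ex 325/em 400 nm) gave initial rates, in duplicate. IC50 was derived from vi/vo = 1/(1+[I]/IC50).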

[3] = target: Matrix metalloproteinase-14 (Homo sapiens, UniProt P50281); experiment: Inhibition of recombinant human MMP-14 catalytic domain using Mca-Lys-Pro-Leu-Gly-Leu-Dap(Dnp)-Ala-Arg-NH2 as substrate incubated for 4 hrs measured every 15 secs for 20 mins by fluorimetric assay
In short: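 MMP-14 catalytic domain was used at 1.0 nM final with no activation step. It was incubated with inhibitor for 4 h at 25 °C in Tris 50 mM pH 7.5 buffer with NaCl 150 mM, CaCl2 10 mM, 0.05% Brij-35 and 1% DMSO. Substrate was at 2 µM final, ex 325/em 400 nm, duplicate wells. IC50 was fitted by vi/vo = 1/(1+[I]/IC50).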

[4] = target: 72 kDa type IV collagenase (Homo sapiens, UniProt P08253); experiment: Inhibition of recombinant human MMP-2 using Mca-Lys-Pro-Leu-Gly-Leu-Dap(Dnp)-Ala-Arg-NH2 as substrate incubated for 4 hrs measured every 15 secs for 20 mins by fluorimetric assay
In short: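 Pro-MMP-2 was activated with 2 mM APMA for 1 h at 37 °C and used at 0.56 nM final. It was preincubated with inhibitor for 4 h at 25 °C in Tris 50 mM pH 7.5 buffer containing NaCl, CaCl2, Brij-35 and 1% DMSO. Substrate was at 2 µM final, ex 325/em 400 nm, run in duplicate. IC50 was taken from initial-velocity ratios, vi/vo = 1/(1+[I]/IC50).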

Interstitial collagenase = target: T1, Interstitial collagenase (Homo sapiens, UniProt P03956); experiment: Inhibition of recombinant human MMP-1 using Mca-Lys-Pro-Leu-Gly-Leu-Dap(Dnp)-Ala-Arg-NH2 as substrate incubated for 4 hrs measured every 15 secs for 20 mins by fluorimetric assay
T1 sequence (P03956 whole entry): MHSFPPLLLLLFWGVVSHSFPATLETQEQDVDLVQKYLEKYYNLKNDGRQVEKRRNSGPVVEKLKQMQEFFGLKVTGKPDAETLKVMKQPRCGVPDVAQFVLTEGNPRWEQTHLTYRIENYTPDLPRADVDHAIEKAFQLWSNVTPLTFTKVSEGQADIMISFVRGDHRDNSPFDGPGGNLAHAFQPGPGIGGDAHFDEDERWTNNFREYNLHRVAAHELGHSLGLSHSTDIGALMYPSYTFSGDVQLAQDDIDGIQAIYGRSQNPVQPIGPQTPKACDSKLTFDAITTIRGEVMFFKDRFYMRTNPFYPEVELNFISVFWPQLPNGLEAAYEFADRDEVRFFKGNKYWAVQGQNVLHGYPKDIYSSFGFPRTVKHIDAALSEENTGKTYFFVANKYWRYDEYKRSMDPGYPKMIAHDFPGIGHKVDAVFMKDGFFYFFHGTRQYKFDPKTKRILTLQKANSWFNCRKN
In short: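 Pro-MMP-1 was activated with 2 mM APMA for 2 h at 37 °C. Enzyme (2.0 nM final) was incubated with inhibitor in Tris 50 mM pH 7.5, NaCl 150 mM, CaCl2 10 mM, 0.05% Brij-35, 1% DMSO for 4 h at 25 °C. Substrate was added at 2 µM final. Fluorescence (ex 325/em 400 nm) was read for initial rates, in duplicate. IC50 came from vi/vo = 1/(1+[I]/IC50).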

72 kDa type IV collagenase, sequence (P08253 whole entry): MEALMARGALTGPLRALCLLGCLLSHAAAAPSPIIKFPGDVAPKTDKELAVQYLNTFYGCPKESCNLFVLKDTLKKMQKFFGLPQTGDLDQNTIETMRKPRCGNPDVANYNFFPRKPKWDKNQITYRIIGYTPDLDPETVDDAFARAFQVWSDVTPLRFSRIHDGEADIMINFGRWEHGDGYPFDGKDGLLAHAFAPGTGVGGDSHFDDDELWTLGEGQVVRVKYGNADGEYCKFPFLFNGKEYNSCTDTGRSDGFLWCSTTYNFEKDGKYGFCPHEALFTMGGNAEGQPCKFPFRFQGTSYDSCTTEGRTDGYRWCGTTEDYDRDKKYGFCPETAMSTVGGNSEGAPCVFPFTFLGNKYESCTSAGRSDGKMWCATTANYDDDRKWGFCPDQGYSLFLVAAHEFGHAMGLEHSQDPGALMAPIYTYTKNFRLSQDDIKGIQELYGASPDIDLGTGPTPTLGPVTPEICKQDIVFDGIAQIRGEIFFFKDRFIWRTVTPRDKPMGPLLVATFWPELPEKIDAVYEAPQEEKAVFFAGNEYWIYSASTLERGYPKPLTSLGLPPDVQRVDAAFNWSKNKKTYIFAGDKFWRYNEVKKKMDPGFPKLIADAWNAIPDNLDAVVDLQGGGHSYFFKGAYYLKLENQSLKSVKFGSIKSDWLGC
Disintegrin and metalloproteinase domain-containing protein 17, sequence (P78536 whole entry, the tested form may be a part): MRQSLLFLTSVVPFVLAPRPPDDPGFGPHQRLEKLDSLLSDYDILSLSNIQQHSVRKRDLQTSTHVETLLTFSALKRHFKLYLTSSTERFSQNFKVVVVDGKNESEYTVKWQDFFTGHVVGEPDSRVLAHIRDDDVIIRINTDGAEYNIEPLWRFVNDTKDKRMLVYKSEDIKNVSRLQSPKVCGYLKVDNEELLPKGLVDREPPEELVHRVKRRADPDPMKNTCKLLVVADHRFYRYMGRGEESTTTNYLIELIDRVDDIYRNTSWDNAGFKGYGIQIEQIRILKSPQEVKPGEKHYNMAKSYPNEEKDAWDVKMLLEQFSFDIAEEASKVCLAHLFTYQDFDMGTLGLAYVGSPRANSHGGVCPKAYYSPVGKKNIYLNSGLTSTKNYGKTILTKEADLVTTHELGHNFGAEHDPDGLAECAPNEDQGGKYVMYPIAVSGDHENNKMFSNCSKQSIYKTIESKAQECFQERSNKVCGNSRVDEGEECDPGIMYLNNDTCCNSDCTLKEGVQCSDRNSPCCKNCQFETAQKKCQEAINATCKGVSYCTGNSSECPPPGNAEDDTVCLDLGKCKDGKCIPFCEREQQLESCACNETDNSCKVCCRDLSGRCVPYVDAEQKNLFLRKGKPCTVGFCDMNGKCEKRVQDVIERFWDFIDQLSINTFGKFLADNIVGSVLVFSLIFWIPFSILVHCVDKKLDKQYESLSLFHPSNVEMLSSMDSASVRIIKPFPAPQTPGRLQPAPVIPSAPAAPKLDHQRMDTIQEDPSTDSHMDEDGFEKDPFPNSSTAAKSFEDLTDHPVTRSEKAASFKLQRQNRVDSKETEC
Matrix metalloproteinase-9, sequence (P14780 whole entry): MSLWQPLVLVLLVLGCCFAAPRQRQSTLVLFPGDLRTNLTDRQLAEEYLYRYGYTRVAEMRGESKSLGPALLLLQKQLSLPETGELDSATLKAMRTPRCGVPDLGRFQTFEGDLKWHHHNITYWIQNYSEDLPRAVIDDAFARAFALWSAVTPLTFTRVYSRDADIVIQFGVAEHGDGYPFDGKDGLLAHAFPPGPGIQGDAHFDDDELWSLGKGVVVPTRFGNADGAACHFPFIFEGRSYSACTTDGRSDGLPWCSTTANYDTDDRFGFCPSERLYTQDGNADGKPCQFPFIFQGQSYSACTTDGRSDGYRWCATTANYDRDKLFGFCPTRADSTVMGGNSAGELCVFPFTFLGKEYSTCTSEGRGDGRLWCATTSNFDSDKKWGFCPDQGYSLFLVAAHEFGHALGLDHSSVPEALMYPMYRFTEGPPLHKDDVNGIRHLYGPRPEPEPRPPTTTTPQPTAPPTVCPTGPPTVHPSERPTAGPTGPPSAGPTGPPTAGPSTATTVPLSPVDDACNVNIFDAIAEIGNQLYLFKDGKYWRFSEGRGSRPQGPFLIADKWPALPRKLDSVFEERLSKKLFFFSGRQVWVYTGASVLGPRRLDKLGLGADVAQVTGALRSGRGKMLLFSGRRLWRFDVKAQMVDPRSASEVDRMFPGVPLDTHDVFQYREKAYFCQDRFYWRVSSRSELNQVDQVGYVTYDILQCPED

**Q.** For O=C(CNS(=O)(=O)c1ccc(OCc2cccc(F)c2)cc1)NO, which IC50 [1] is on record?
**A.** 110 nM

**Q.** What about the IC50 [2] of the same compound?
**A.** 71 nM

**Q.** And the IC50 [3]?
**A.** 940 nM

**Q.** And the IC50 [4]?
**A.** 7.8 nM

**Q.** And the IC50 (Interstitial collagenase)?
**A.** 61000 nM

**Q.** For O=C(CNS(=O)(=O)c1ccc(OCc2cccc(-c3ccccc3)c2)cc1)NO, which IC50 [1] is on record?
**A.** 920 nM

**Q.** And the IC50 [2]?
**A.** 76 nM

**Q.** What about the IC50 [3] of the same compound?
**A.** 1700 nM

**Q.** What about the IC50 [4] of the same compound?
**A.** 41 nM

**Q.** What about the IC50 (Interstitial collagenase) of the same compound?
**A.** 100000 nM

**Q.** For O=C(CNS(=O)(=O)c1ccc(OCc2cccc3cccnc23)cc1)NO, which IC50 [1] is on record?
**A.** 29000 nM

**Q.** What about the IC50 [2] of the same compound?
**A.** 650 nM

**Q.** What about the IC50 [3] of the same compound?
**A.** 120000 nM

**Q.** What about the IC50 [4] of the same compound?
**A.** 670 nM

**Q.** And the IC50 (Interstitial collagenase)?
**A.** 620000 nM

**Q.** Which results are given for O=C(CNS(=O)(=O)c1ccc(OCc2cc(F)cc(F)c2)cc1)NO?
**A.** IC50 [1]: 330 nM; IC50 [2]: 82 nM; IC50 [3]: 890 nM; IC50 [4]: 18 nM; IC50 (Interstitial collagenase): 181000 nM

**Q.** O=C(CNS(=O)(=O)c1ccc(OCc2ccc(Br)cc2)cc1)NO was tested. Which IC50 [1] did it give?
**A.** 1.4 nM

**Q.** What about the IC50 [2] of the same compound?
**A.** 16 nM

**Q.** What about the IC50 [3] of the same compound?
**A.** 630 nM

**Q.** And the IC50 [4]?
**A.** 1.2 nM

**Q.** And the IC50 (Interstitial collagenase)?
**A.** 120000 nM

**Q.** Which results are given for O=C(CNS(=O)(=O)c1ccc(OCc2cccc(OC(F)(F)F)c2)cc1)NO?
**A.** IC50 [1]: 76 nM; IC50 [2]: 280 nM; IC50 [3]: 2900 nM; IC50 [4]: 20 nM; IC50 (Interstitial collagenase): > 500000 nM

**Q.** With O=C(CNS(=O)(=O)c1ccc(OCc2ccccc2)cc1)NO as the compound, how does the IC50 [1] read?
**A.** 96 nM

**Q.** And the IC50 [2]?
**A.** 590 nM

**Q.** For CN(CC(=O)NO)S(=O)(=O)c1ccc(OCc2cc(Br)cc(Br)c2)cc1, which IC50 [2] is on record?
**A.** 160 nM

**Q.** What about the IC50 [3] of the same compound?
**A.** 123000 nM

**Q.** And the IC50 [4]?
**A.** 1870 nM

**Q.** What about the IC50 (Interstitial collagenase) of the same compound?
**A.** > 200000 nM

**Q.** For O=C(O)CNS(=O)(=O)c1ccc(OCc2cc(Br)cc(Br)c2)cc1, which IC50 [2] is on record?
**A.** > 50000 nM

**Q.** And the IC50 [4]?
**A.** 125000 nM
